Results pooled from the literature.
Compare with care: the assays were run in different laboratories.
Target: Peroxisome proliferator-activated receptor alpha (PPARA, Homo sapiens, UniProt Q07869)
One construct used (Q07869 1-468): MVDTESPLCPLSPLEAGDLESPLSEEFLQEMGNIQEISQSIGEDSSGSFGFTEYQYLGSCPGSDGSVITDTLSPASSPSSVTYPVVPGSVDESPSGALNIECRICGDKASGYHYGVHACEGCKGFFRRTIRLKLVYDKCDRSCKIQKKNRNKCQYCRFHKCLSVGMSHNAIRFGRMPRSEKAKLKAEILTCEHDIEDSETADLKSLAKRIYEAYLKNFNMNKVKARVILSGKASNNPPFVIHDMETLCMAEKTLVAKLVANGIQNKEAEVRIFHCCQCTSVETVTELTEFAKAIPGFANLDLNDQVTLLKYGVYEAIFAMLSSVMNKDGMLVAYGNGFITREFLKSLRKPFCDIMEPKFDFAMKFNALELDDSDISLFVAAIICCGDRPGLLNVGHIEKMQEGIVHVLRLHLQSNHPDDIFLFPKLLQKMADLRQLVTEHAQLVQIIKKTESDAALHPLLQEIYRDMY

The EC50 of `Cc1ccc(C)c(OCCCC(C)(C)C(=O)O)c1` is reported as 58 µM (reporter gene; agonist; luciferase).
`O=C(Nc1ccc(OCCF)cc1)c1cc([N+](=O)[O-])ccc1Cl` has an IC50 of greater than 2 µM (enzyme activity in cells; inhibitor).
`CCCCCC#CCC#CCC#CCC#CCCCC(=O)O` has an EC50 of 0.99 µM (reporter gene; agonist; luciferase).
For `Cc1c(C)n(Cc2ccc(-c3ccccc3C(=O)O)cc2)c2ccc(C(=O)N[C@@H](C)c3ccc(C(C)(C)C)cc3)cc12`, the Ki was 0.594 µM (ligand displacement; TR-FRET).
The EC50 of `CC(C)(Oc1ccc(C(=O)c2ccc(Cl)cc2)cc1)C(=O)O` is reported as 47.1 µM (reporter gene; agonist; luciferase).
`O=C(Nc1ccc(Oc2ncccn2)cc1C(=O)O)c1ccc(Cl)cc1Cl` has an IC50 of 11.9 µM (ligand displacement; TR-FRET).
For `C=CCc1ccc(O)c(-c2cc(CC=C)ccc2O)c1`, the Ki was 3.38 µM (ligand displacement; TR-FRET).
For `CC1(C)C=Cc2c(cc3oc(-c4ccccc4)c(O)c(=O)c3c2O)O1`, the Ki was 3.3 µM (ligand displacement; TR-FRET).
With `O=C(Nc1ccc(CCF)cc1)c1cc([N+](=O)[O-])ccc1Cl` the IC50 was greater than 2 µM (enzyme activity in cells; inhibitor).
`C=CCc1ccc(O)c(-c2ccc(O)c(CC=C)c2)c1` has a Ki of 4.6 µM (ligand displacement; TR-FRET).
